Test results from ChEMBL document CHEMBL3112500, “Synthesis and biological evaluation of allylated and prenylated mono-carbonyl analogs of curcumin as anti-inflammatory agents” (Eur J Med Chem, 2014).
Activity calls are given as the source filed them. No cut-off for these calls is given here.

What was measured:
RAW264.7 [1] = assay: Antiinflammatory activity in mouse RAW264.7 cells assessed as inhibition of LPS-induced IL-1beta gene expression pretreated at 10 uM for 2 hrs prior LPS challenge measured after 6 hrs post challenge by RT-qPCR analysis; type: functional, cell-based
In short: (§1)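 RAW 264.7 cells in DMEM with 10% FBS, plated at 4.0 × 10⁵ per plate overnight at 37 °C, 5% CO₂. Pretreatment 2 h, then LPS 0.5 µg/ml for 6 h. IL-6, TNF-α and IL-1β mRNA quantified by RT-qPCR, normalized to β-actin mRNA and expressed as ratio to DMSO. Mean ± SD of 3–5 independent experiments.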

RAW264.7 [2] = assay: Antiinflammatory activity in mouse RAW264.7 cells assessed as inhibition of LPS-induced TNF-alpha gene expression pretreated at 10 uM for 2 hrs prior LPS challenge measured after 6 hrs post challenge by RT-qPCR analysis; type: functional, cell-based; in short: as §1
RAW264.7 [3] = assay: Antiinflammatory activity in mouse RAW264.7 cells assessed as inhibition of LPS-induced IL-6 gene expression pretreated at 10 uM for 2 hrs prior LPS challenge measured after 6 hrs post challenge by RT-qPCR analysis; type: functional, cell-based; in short: as §1
[4] = Cytotoxicity against human HL-7702 cells at 10 uM after 24 hrs by MTT assay; type: cell-based; details: l02, 24 h
In short: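 HL-7702 cells, 5000 per well, in 1640 medium with 5% heat-inactivated serum, 37 °C, 5% CO₂. Compounds in DMSO, diluted in medium to final 10 µM, applied for 24 h. MTT (5 mg/ml in 0.9% NaCl) added for 3 h, then cells dissolved in DMSO and absorbance read at 570 nm.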

RAW264.7 [5] = assay: Antiinflammatory activity in mouse RAW264.7 cells assessed as inhibition of LPS-induced IL-6 release pretreated at 10 uM for 2 hrs prior LPS challenge measured after 22 hrs post challenge by ELISA; type: functional
In short: (§2)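 RAW 264.7 cells plated at 4.0 × 10⁵ per plate overnight (37 °C, 5% CO₂). Pretreated 2 h, then stimulated with LPS 0.5 µg/ml (in PBS) for 22 h. Medium TNF-α and IL-6 measured by ELISA, normalized to total cell protein (Bio-Rad assay) and expressed as percent of LPS control. Mean ± SE, 3–5 independent experiments.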

RAW264.7 [6] = assay: Antiinflammatory activity in mouse RAW264.7 cells assessed as inhibition of LPS-induced TNFalpha release pretreated at 10 uM for 2 hrs prior LPS challenge measured after 22 hrs post challenge by ELISA; type: functional; in short: as §2
RAW264.7 [7] = assay: Antiinflammatory activity in mouse RAW264.7 cells assessed as inhibition of LPS-induced IL-6 release pretreated for 2 hrs prior LPS challenge measured after 22 hrs post challenge by ELISA; type: functional, cell-based
In short: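 Dose series in RAW 264.7 cells: pretreatment at 1.1, 3.3 and 10 µM for 2 h, then LPS 0.5 µg/ml for 22 h. Medium IL-6 determined by ELISA and normalized to total protein.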

[8] = Chemical stability of the compound in phosphate buffer at pH 7.4 assessed as compound degradation at 20 uM up to 25 mins by UV-visible absorption spectrum assay; type: physicochemical; details: read-out: Drug degradation
[9] = Chemical stability of the compound in phosphate buffer at pH 7.4 at 20 uM up to 25 mins by UV-visible absorption spectrum assay; type: physicochemical; details: pH 7.4, 25 min
[10] = system: Peritoneal macrophage cell; assay: Antiinflammatory activity in mouse peritoneal macrophages assessed as inhibition of LPS-induced IL6 protein expression pretreated for 2 hrs prior LPS challenge measured after 22 hrs post challenge by ELISA; type: functional, cell-based
In short: (§3)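 Peritoneal macrophages from ICR mice elicited by i.p. thioglycollate, collected by lavage with PBS containing 30 mM EDTA, in RPMI-1640, nonadherent cells washed off at 3 h. Plated at 4.0 × 10⁵ per 35 mm plate. Pretreatment 2 h, then LPS 0.5 µg/ml for 22 h. IL-6 and TNF-α in medium measured by ELISA, normalized to total protein. 3 independent experiments.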

[11] = system: Peritoneal macrophage cell; assay: Antiinflammatory activity in mouse peritoneal macrophages assessed as inhibition of LPS-induced TNFalpha protein expression pretreated for 2 hrs prior LPS challenge measured after 22 hrs post challenge by ELISA; type: functional, cell-based; in short: as §3
Mus musculus = assay: Antiinflammatory activity in C57BL/6 mouse sepsis model assessed as increase in survival rate at 10 mg/kg, iv administered 15 mins prior LPS-challenge measured after 7 days; type: functional
In short: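 Male C57BL/6 mice (18–22 g) were dosed i.v. 15 min before i.p. LPS at 20 mg/kg. Drug solution was 2 mg/ml in macrogol 15 hydroxystearate (5–10%), with or without medium-chain triglycerides (0.5–2%). Controls received vehicle (10% solubilizer, 2% MCT). Survival was recorded every 12 h for 7 days; n = 9 per group.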

Structure (SMILES)	Activity [4]	inhibition at 10 µM (RAW264.7 [5])	further results
C=CCc1cc(/C=C/C(=O)/C=C/c2cc(OC)c(OC)cc2OC)ccc1OC	Non-toxic	20%	inhibition (RAW264.7 [1]): Active; inhibition (RAW264.7 [2]): Active; inhibition (RAW264.7 [3]): Active; inhibition (RAW264.7 [6]): Active; inhibition (RAW264.7 [7]): Dose-dependent effect
C=CCOc1ccc(/C=C/C(=O)/C=C/c2ccc(OC)c(CC=C)c2)cc1	Non-toxic	20%	–
C=CCc1cc(/C=C/C(=O)/C=C/c2c(F)cccc2Br)ccc1OC	Non-toxic	20%	–
COc1cc(/C=C/C(=O)CC(=O)/C=C/c2ccc(O)c(OC)c2)ccc1O [CURCUMIN]	Non-toxic	20%	degraded at 25 min, 20 µM [8]: > 45%; inhibition (RAW264.7 [1]): Active; inhibition (RAW264.7 [2]): Active; inhibition (RAW264.7 [3]): Active
C=CCc1cc(/C=C/C(=O)/C=C/c2ccc(OC)c(OC)c2)ccc1OC	Non-toxic	20%	–
C=CCc1cc(/C=C2\CC/C(=C\c3ccc(OC4CCCCO4)c(CC=C)c3)C2=O)ccc1OC1CCCCO1 (stereo not given)	Non-toxic	–	–
C=CCc1cc(/C=C/C(=O)/C=C/c2ccc(Br)cc2)ccc1OC	Non-toxic	20%	–
C=CCc1cc(/C=C/C(=O)/C=C/c2ccc3ccccc3c2)ccc1OC	Non-toxic	20%	–
C=CCc1cc(/C=C/C(=O)/C=C/c2ccc(OC(C)(C)C)cc2)ccc1OC	Non-toxic	20%	–
COc1cc(/C=C2\CC/C(=C\c3ccc(OCC=C(C)C)c(OC)c3)C2=O)ccc1OCC=C(C)C	Non-toxic	20%	–
C=CCOc1ccc(/C=C/C(=O)/C=C/c2ccc(F)cc2)c(O)c1	Non-toxic	20%	–
CC(C)=CCOc1ccc(/C=C/C(=O)/C=C/c2ccc(OCC=C(C)C)cc2)cc1	Non-toxic	–	–
C=CCc1cc(/C=C/C(=O)/C=C/c2ccccc2C(F)(F)F)ccc1OC	Non-toxic	–	–
COc1cc(/C=C/C(=O)/C=C/c2ccc(OCC=C(C)C)c(OC)c2)ccc1OCC=C(C)C	Non-toxic	20%	–
C=CCOc1ccc(/C=C/C(=O)/C=C/c2ccc(OCC=C)cc2)cc1	Non-toxic	–	–
C=CCc1cc(/C=C2\CC/C(=C\c3ccc(O)c(CC=C)c3)C2=O)ccc1O	Non-toxic	20%	–
C=CCc1cc(/C=C/C(=O)/C=C/c2ccccc2Cl)ccc1OC	Non-toxic	20%	–

Structure (SMILES)	Activity [4]	inhibition at 10 µM (RAW264.7 [5])	further results
C=CCc1cc(/C=C/C(=O)/C=C/c2ccc(OC)c(OC)c2)ccc1O	Non-toxic	20%	inhibition (RAW264.7 [1]): Active; inhibition (RAW264.7 [2]): Active; inhibition (RAW264.7 [3]): Active; inhibition (RAW264.7 [7]): Dose-dependent effect
COc1ccc(/C=C/C(=O)/C=C/c2ccc(OCC=C(C)C)cc2)cc1OC	Non-toxic	20%	–
C=CCc1cc(/C=C/C(=O)/C=C/c2ccc(O)c(CC=C)c2)ccc1O	Non-toxic	96.4%	Stability [9]: Stable; inhibition (RAW264.7 [1]): Active; inhibition (RAW264.7 [2]): Active; inhibition (RAW264.7 [3]): Active; inhibition (RAW264.7 [6]): Active; inhibition (RAW264.7 [7]): Dose-dependent effect
CC(C)=CCOc1ccc(/C=C2\CC/C(=C\c3ccc(OCC=C(C)C)cc3O)C2=O)c(O)c1	Non-toxic	20%	–
C=CCc1cc(/C=C/C(=O)/C=C/c2cc(F)ccc2Br)ccc1OC	Non-toxic	20%	Stability [9]: Stable; inhibition (RAW264.7 [1]): Active; inhibition (RAW264.7 [2]): Active; inhibition (RAW264.7 [3]): Active; inhibition (RAW264.7 [6]): Active; inhibition (RAW264.7 [7]): Dose-dependent effect
C=CCc1cc(/C=C/C(=O)/C=C/c2ccc(C(F)(F)F)cc2)ccc1OC	Non-toxic	20%	–
C=CCc1cc(/C=C/C(=O)/C=C/c2ccc(N3CCCCC3)cc2)ccc1OC	Non-toxic	20%	–
C=CCc1cc(/C=C/C(=O)/C=C/c2cccc(Br)c2)ccc1OC	Non-toxic	20%	–
C=CCc1cc(/C=C/C(=O)/C=C/c2cc(F)ccc2OC)ccc1OC	Non-toxic	20%	–
C=CCc1cc(/C=C/C(=O)/C=C/c2cc(F)ccc2F)ccc1OC	Non-toxic	–	–
C=CCc1cc(/C=C/C(=O)/C=C/c2cccc(Cl)c2Cl)ccc1OC	Non-toxic	20%	–
C=CCc1cc(/C=C/C(=O)/C=C/c2ccc([N+](=O)[O-])cc2)ccc1O	Non-toxic	20%	–
CC(C)=CCOc1ccc(/C=C2\CCC/C(=C\c3ccc(OCC=C(C)C)cc3)C2=O)cc1	Non-toxic	20%	–
C=CCc1cc(/C=C/C(=O)/C=C/c2cc(Br)ccc2Br)ccc1OC	Non-toxic	91.1%	inhibition [10]: Dose-dependent effect; inhibition [11]: Dose-dependent effect; survival at 10 mg/kg (Mus musculus): 45%; Stability [9]: Stable; inhibition (RAW264.7 [1]): Active; inhibition (RAW264.7 [2]): Active; inhibition (RAW264.7 [3]): Active; inhibition at 10 µM (RAW264.7 [6]): 67.5%; inhibition (RAW264.7 [7]): Dose-dependent effect
C=CCOc1ccc(/C=C/C(=O)/C=C/c2ccc(OC)c(OC)c2)cc1	Non-toxic	–	–
C=CCc1cc(/C=C/C(=O)/C=C/c2ccc(N(C)C)cc2)ccc1OC	Non-toxic	20%	–
C=CCc1cc(/C=C/C(=O)/C=C/c2ccc(N3CCOCC3)cc2)ccc1OC	Non-toxic	20%	inhibition (RAW264.7 [1]): Active; inhibition (RAW264.7 [2]): Active; inhibition (RAW264.7 [3]): Active; inhibition (RAW264.7 [7]): Dose-dependent effect
